# Published values gathered from unrelated publications.
# Lines come from different studies, so protocols differ.
# EGFR G719S: Epidermal growth factor receptor (EGFR, Homo sapiens, UniProt P00533, G719S)
# EGFR G719C: Epidermal growth factor receptor (EGFR, Homo sapiens, UniProt P00533, G719C)
# EGFR L858R: Epidermal growth factor receptor (EGFR, Homo sapiens, UniProt P00533, L858R)
# EGFR L858R/T790M: Epidermal growth factor receptor (EGFR, Homo sapiens, UniProt P00533, L858R/T790M)
# EGFR: Epidermal growth factor receptor (EGFR, Homo sapiens, UniProt P00533)
SMILES,target,test,setting,endpoint,value
COc1ccc2oc(-c3ccc4nc(N)oc4c3)c/c(=N\c3ccccc3NC(=O)CCN)c2c1,"Epidermal growth factor receptor (EGFR, Homo sapiens, UniProt P00533, T790M)",cell-free assay,1 µM,remaining signal,99%
Cc1ccc(NC(=O)c2ccnc(C(F)(F)F)c2)cc1-c1cc(OCCO)nc(N2CCOCC2)c1,EGFR G719S,binding,1 µM,remaining binding,100%
CO[C@@H]1[C@H](N(C)C(=O)c2ccccc2)C[C@H]2O[C@]1(C)n1c3ccccc3c3c4c(c5c6ccccc6n2c5c31)C(=O)NC4,EGFR G719C,"enzyme activity, inhibitor",1 µM,inhibition,17%
COc1ccc2[nH]c3c4[nH]c5ccc(OC)cc5c4c4c(c3c2c1)C(=O)NC4=O,EGFR L858R,binding,1 µM,remaining binding,50%
CCCCC(=O)Nc1ccc(-c2ccc3ncn(CCC)c(=O)c3c2)cn1,EGFR G719S,"binding, competition with immobilised ligand",0.5 µM,remaining binding,100%
C1=C/COCc2cc(ccc2OCCN2CCCC2)Nc2nccc(n2)-c2cccc(c2)COC/1,EGFR G719C,binding,0.1 µM,remaining binding,75%
C[C@H]1CC[C@H](n2c3cnccc3c3cnc(Nc4ccc5c(n4)CCN(C(=O)CO)C5)nc32)CC1,EGFR L858R/T790M,cell-free assay,1 µM,remaining signal,93%
CS(=O)(=O)c1ccccc1Nc1nc(Nc2ccnc(CO)c2)ncc1Cl,EGFR,"enzyme activity, inhibitor, radiometric",1 µM,remaining activity,94.8%
CC#CC(=O)N1CCC[C@H]1c1nc(-c2ccc(C(=O)Nc3ccccn3)cc2)c2c(N)nccn12,EGFR L858R/T790M,"enzyme activity, inhibitor",1 µM,inhibition,2%
C#Cc1cnc(Nc2ccnc(CO)c2)nc1Nc1ccccc1S(C)(=O)=NC#N (stereo not shown),EGFR L858R,cell-free assay,1 µM,remaining signal,63%
CN1CCN(C(=O)c2ccc(NC(=O)Nc3ccc(N(C)c4ccnc(Nc5ccc(CS(C)(=O)=O)cc5)n4)cc3)cc2)CC1,EGFR L858R,binding,1 µM,remaining binding,92%
CS(=O)(=NC#N)c1ccccc1Nc1nc(Nc2ccnc(CO)c2)ncc1Cl (stereo not shown),EGFR,"enzyme activity, inhibitor, radiometric",1 µM,remaining activity,99.4%
C=CC(=O)N1CCC([C@@H]2CCNc3c(C(N)=O)c(-c4ccc(Oc5ccccc5)cc4)nn32)CC1,EGFR G719C,cell-free assay,1 µM,inhibition,92%
